Bioassay records deposited in PubChem BioAssay by The Scripps Research Institute Molecular Screening Center.
PLCg1 inh – blocks human PLC-gamma1 enzyme activity | purified PLC-gamma1, fluorogenic substrate, fluorescence | inhibition, % at 12.2 µM | 0.84% of 370,000 active; in the data active = inhibition above about 9.5%
Target sequence (P19174 whole entry, looked up): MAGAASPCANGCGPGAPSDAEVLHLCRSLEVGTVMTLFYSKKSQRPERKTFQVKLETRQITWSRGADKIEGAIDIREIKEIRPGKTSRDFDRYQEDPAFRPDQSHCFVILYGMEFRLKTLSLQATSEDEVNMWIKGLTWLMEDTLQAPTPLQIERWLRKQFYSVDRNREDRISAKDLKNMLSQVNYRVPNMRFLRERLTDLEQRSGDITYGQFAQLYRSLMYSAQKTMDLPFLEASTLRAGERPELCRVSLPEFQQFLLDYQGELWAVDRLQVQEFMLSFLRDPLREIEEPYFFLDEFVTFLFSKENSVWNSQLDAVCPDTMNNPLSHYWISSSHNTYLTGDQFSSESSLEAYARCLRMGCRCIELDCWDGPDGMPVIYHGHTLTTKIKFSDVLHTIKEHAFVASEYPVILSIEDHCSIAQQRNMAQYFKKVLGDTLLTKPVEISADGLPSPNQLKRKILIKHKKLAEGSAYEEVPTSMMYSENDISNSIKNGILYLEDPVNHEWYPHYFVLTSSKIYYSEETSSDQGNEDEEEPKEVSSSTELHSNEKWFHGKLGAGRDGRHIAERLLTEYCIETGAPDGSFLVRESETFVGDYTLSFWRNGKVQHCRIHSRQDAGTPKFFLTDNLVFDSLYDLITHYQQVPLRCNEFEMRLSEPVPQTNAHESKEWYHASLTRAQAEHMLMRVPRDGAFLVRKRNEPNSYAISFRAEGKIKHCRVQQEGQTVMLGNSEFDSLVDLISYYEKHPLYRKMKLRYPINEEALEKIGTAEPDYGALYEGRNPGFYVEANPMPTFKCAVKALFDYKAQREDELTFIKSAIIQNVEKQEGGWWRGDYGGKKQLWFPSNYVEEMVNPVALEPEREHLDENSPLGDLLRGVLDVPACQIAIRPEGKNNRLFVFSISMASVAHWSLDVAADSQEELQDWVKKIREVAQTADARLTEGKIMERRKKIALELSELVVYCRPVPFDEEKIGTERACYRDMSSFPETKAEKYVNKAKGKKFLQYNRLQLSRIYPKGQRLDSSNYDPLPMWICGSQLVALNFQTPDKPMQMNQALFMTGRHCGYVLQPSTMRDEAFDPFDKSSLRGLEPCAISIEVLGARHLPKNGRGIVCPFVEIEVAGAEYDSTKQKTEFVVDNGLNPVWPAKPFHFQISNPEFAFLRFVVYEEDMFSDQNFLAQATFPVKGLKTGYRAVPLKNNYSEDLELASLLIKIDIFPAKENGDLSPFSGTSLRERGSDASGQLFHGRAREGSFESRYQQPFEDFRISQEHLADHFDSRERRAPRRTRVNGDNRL
PLCb3 inh – PLC-beta3 (human) inhibition, primary screen; Purified PLC-beta3, fluorogenic substrate, fluorescence; AID 720704; Q01970; 0.18% of 370,000 active; inhibition, % at 12.2 µM;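 also: 0% = median of compound wells on plate and 100% = full blocker control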
Tn7 DDE FP – disrupts Tn7 cyclic peptide binding to fibrin D-Dimer-E complex. P02675. inhibition, % at 8.3 µM. 0.13% of 370,000 active. FP displacement of FITC-Tn7 peptide from fibrin DD(E); 0% = median of compound wells per plate;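 active = inhibition above the mean of compounds falling within the control limits plus 3 SD of them, cut at about 14% in these data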;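 also: 0% = plate median of compound wells and 100% = 10 µM Aha-Tn7 peptide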
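Test system: human clot-derived fibrin DD(E) complex / Quantity: 2 µM final DD(E) protein / Incubation: 10 min plus 3 h, room temperature / Measured by: fluorescence polarization / Benchmarks: high control of 10 µM Aha-Tn7 peptide / Replicates: singlicate testing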
FID counter – counter-screen for HCV NS3 helicase inhibitors: DNA intercalator displacement; DNA fluorescent intercalator displacement, fluorescence; inhibition, % at 7.9 µM; 0.17% of 290,000 active; AID 1845; in the data active = inhibition above about 37%;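 also: 0% = vehicle and 100% = reference compound; higher means more ethidium bromide displaced from hairpin DNA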
Tn6 DDE FP – inhibitors of Tn6 peptide binding to human fibrin DD(E). Fibrin DD(E) TRITC-Tn6 fluorescence polarization displacement. inhibition, % at 8.3 µM. 0.21% of 370,000 active;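 active = inhibition above a per-campaign cutoff: mean of compounds within control limits plus 3 SD, cut at about 15% in these data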;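 also: 0% = median of all compound wells on the plate and 100% = blocking peptide control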
PLCgamma1 ctr – inhibits human PLC-gamma1 in PLC-beta3 counter-screen; shares compounds with PLCg1 inh; purified PLC-gamma1, fluorogenic substrate, fluorescence; inhibition, % at 12.3 µM; 3.1% of 3,300 active; in the data active = inhibition above about 9.5%
PLCb3 confirm – human PLC-beta3 inhibition, confirmation. shares compounds with PLCg1 inh. purified PLC-beta3, fluorogenic substrate fluorescence. inhibition, % at 12.3 µM. 1% of 3,300 active. AID 743261
An asterisk follows results filed as active; x = no result given. The list is not random: actives were taken first. Their share in the collection is about 1.4%. Rule as the data show it, unless noted: active = inhibition above about 11%; inactive = the rest.

SMILES	PLCg1 inh	PLCb3 inh	Tn7 DDE FP	FID counter	Tn6 DDE FP	PLCgamma1 ctr	PLCb3 confirm
COc1cccc(N2CCN(C(=O)Cn3c(=O)oc4ccccc43)CC2)c1	9.8*	-2.3	1.1	-10.5	0.4	-2.9	-5.5
Cc1ccc(CNc2ccc3c(c2)OCO3)cc1	x	x	x	0.2	x	x	x
CN(C)c1nn(C(=O)Nc2cccc(C(F)(F)F)c2)cc1-c1ccccc1	-0.3	0.1	3.6	0.6	-8.4	x	x
COc1ccc(C(C)NC(=O)c2ccccc2Br)cc1OC (configuration not stated)	2.5	5.6	6.3	-4.7	2.4	x	x
Cc1nc(N2CCOCC2)c(C#N)c2c1COC(C)(C)C2	-105.2	-130.3	1.4	-6.6	-4.4	x	x
CCOC(=O)/C=C/C(=O)N1CCN(C(=O)/C=C/C(=O)OCC)CC1	-1.1	-12.4	5.1	-8.7	-6.2	x	x
CC1CCN(C(=O)c2ccc3c(c2NCCO)C(=O)c2ccccc2C3=O)CC1	10.2*	15.1*	-9.9	-20.9	0.8	8.5	8.3
Cc1cc(SCC(=O)N2CCCC2=O)nc2ccccc12	12.1*	-0.9	1.0	x	-1.7	-3.3	-3.8
CC(C)(C)[C@@H]1C=C(C(=O)Nc2ccccc2)O[C@H](OCc2ccc(CO)cc2)C1	1.4	1.6	0.0	-26.9	-5.1	x	x
CC(/C=C1\SC(=S)N(C(C(=O)O)c2ccccc2)C1=O)=C\c1ccccc1 (configuration not stated)	-0.5	-7.5	-2.1	-20.5	-4.9	x	x
CCOC(=O)N(NC(=O)C(O)(c1ccccc1)c1ccccc1)c1ccccc1	13.5*	8.0	-4.0	-2.0	-5.1	-1.3	4.2
Cc1nn(CCOc2ccccc2)c(=O)n1-c1ccc(F)cc1	10.5*	0.1	2.8	-7.9	-8.5	-4.4	-2.2
CC12CCC(C(=O)NCc3ccccc3)(OC1=O)C2(C)C (configuration not stated)	0.3	-1.6	5.4	-5.8	-4.7	x	x
COc1ccccc1C(O)P(=O)(OCC(C)C)c1ccc(N(C)C)cc1 (configuration not stated)	0.8	-6.2	2.6	-30.7	-4.1	x	x
CC12CCC(C(=O)Nc3ccc(SC(F)F)cc3)(CC1=O)C2(C)C (configuration not stated)	9.8*	9.5	4.3	-13.8	-4.6	-1.8	0.7
Cc1cnnc2c1-c1no[n+]([O-])c1CC2	12.9*	9.0	-3.6	-0.3	-6.3	-0.3	1.8
COc1cccc(CNn2c(-c3cccc(C)c3)nc3ccccc3c2=O)c1	5.4	11.3*	2.4	-13.6	-10.1	-7.8	-6.8
CSCCC(NC(=O)COc1ccccc1)C(=O)N(C)CC(=O)Nc1c(C)cccc1C (configuration not stated)	4.9	2.4	2.9	x	4.7	x	x
O=C(N/N=C\c1ccc(Cl)cc1)C1=NOC2COC3(CCN(c4ccc([N+](=O)[O-])cc4)CC3)OCC12 (configuration not stated)	14.2*	12.9*	-0.3	4.0	-5.8	-19.0	-24.3
Cc1cc(C)nc(N(C#N)CCOc2ccc(Cl)cc2)n1	9.8*	-0.8	2.2	-9.5	-7.3	-6.0	-2.8
COc1cccc(C(=O)N(CN2CCCC2=O)c2cccc(Cl)c2)c1	11.0*	5.8	2.6	-23.8	-0.3	-1.7	0.0
Cc1ccc(C(=O)OCC(=O)Nc2cccc(Br)c2)s1	2.1	1.0	3.5	x	-3.0	x	x
COc1ccccc1NC(=S)NCc1ccc2c(c1)cc(C)n2C	2.5	1.0	-1.2	3.8	2.3	x	x
CCOC(=O)N(NC(=O)C(O)(C(C)C)C(C)C)c1ccccc1	-1.4	-1.6	7.6	-2.3	4.2	x	x
O=C(Nc1ccc2oc(-c3ccc(Cl)c(Cl)c3)nc2c1)c1ncn[nH]1	-7.3	-7.0	-6.9	-1.9	-0.3	x	x
SMILES	PLCg1 inh	PLCb3 inh	Tn7 DDE FP	FID counter	Tn6 DDE FP	PLCgamma1 ctr	PLCb3 confirm
COCCNC(=O)Cn1nc(-c2ccc(Cl)cc2)c2ccccc2c1=O	11.6*	3.3	-7.4	-18.6	1.0	-3.4	-0.6
O=C(Cc1ccc(NC(=O)C2CCCN(C(=O)C3CCC3)C2)cc1)Nc1ccc(C(=O)N2CCOCC2)cc1 (configuration not stated)	-2.2	2.2	4.3	x	8.0	x	x
CCCCN(C)CCCNC(=O)C1(O)c2ccccc2NC(=O)N1c1ccc(Cl)cc1 (configuration not stated)	11.7*	3.7	-6.1	-6.9	-4.8	-4.6	-6.7
C/C(=C\c1cccc(Cl)c1)C(=O)c1c(C)cc(C)[nH]c1=O	-0.4	-4.0	-8.3	-11.2	-1.0	x	x
CCOC(=O)C(Sc1nn(C)c(=S)s1)C(C)=O (configuration not stated)	3.0	10.9*	-4.9	1.0	-3.8	5.9	2.3
O=C(Cc1cccs1)NCc1cccc(CNC(=O)Cc2cccs2)c1	4.9	3.3	-3.3	-15.1	-2.8	x	x
O=C(CCCCCn1c(=S)[nH]c2cc3c(cc2c1=O)OCO3)N1CCN(C2CCCCC2)CC1	1.9	3.9	3.5	12.0	5.2	x	x
COc1ccccc1Nc1nc2c(s1)CCC2	-1.2	-1.8	-5.1	-3.2	-7.0	x	x
O=C(CN1CCC(n2nnc3cc(C(F)(F)F)ccc32)CC1)N1CCc2ccccc21	13.4*	7.0	3.0	-4.6	11.1	-5.6	-1.6
CCCCOCCCNC(=O)C1CCCCC1	2.6	3.6	-1.7	-5.0	-0.3	x	x
CC(OC(=O)C(C)Oc1ccccc1)C(=O)Nc1ccc(S(=O)(=O)N2CCCCC2)cc1 (configuration not stated)	-2.8	-4.8	1.1	x	2.6	x	x
O=C1c2ccccc2C(=O)N1Cc1nc2ccccc2c(=O)n1CCCn1ccnc1	11.6*	7.2	-4.8	17.8	-0.1	-9.8	-1.2
CCCC(O)(CCC)C(=O)NN(C(=O)CCl)c1ccccc1	9.7*	2.3	-6.1	-2.6	-9.6	-1.7	-1.8
Cc1cc(C)c(NC(=O)Nc2ccccc2)c(Cl)c1	6.8	13.4*	2.9	5.5	-7.3	-6.1	-0.5
Cc1c(NC(=O)Nc2cc(F)c(F)cc2Cl)c(=O)n(-c2ccccc2)n1C	-2.0	-2.5	-3.8	x	-4.8	x	x
Cc1onc(-c2c(Cl)cccc2Cl)c1C(=O)ONC(=O)c1cc(C(F)(F)F)cc(C(F)(F)F)c1	10.1*	5.4	-4.8	-8.5	-0.3	3.8	3.8
CN1CCN(c2ccc(CNC[C@H]3O[C@@H](n4cnc5c(=O)[nH]c(N)nc54)[C@H](O)[C@@H]3O)c(F)c2)CC1	9.8*	1.9	-5.5	x	-5.0	-8.7	-5.8
CCCNC(=O)c1cc2c(C(F)(F)F)nn(C)c2s1	13.1*	1.0	-2.4	2.8	-2.1	-4.8	-0.8
Cc1ccccc1NC(=O)CNc1ccc(Cl)c(C(F)(F)F)c1	12.6*	16.2*	-5.2	9.0	0.6	3.3	7.1
COc1ccc(OCCn2cc(/C(N)=N/O)c3ccccc32)cc1	9.5	10.9*	-9.8	-0.3	-0.3	8.5	1.6
O=C(COc1ccc2c(-c3ccccc3)cc(=O)oc2c1)NCCCN1CCOCC1	-3.0	-19.1	-2.3	2.9	0.3	x	x
